Active and inactive are the calls of the source. The calls are words filed in the database; no cut-off is given here.
Key:
Mus musculus [1] = assay: Neuroleptic activity in mouse assessed as suppression of conditioned avoidance behavior by measuring mean correct responses level at 10 mg/kg, ip administered 1 hr prior to electric shock challenge; assay type: functional; details: route intraperitoneal
Procedure, shortened: (§1)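 After 20 s a solenoid pushed each mouse back onto the grid, leaving 5 s to return and avoid the next shock. Trained mice reaching 90–100% correct avoidance (3–5 per group) received 10 mg/kg ip. Twenty trials were run before dosing and at intervals after. Percent correct avoidance per animal was averaged per group.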

Mus musculus [2] = assay: Neuroleptic activity in mouse assessed as suppression of conditioned avoidance behavior by measuring mean correct responses level at 10 mg/kg, ip administered 1 day prior to electric shock challenge; assay type: functional; details: route intraperitoneal; procedure, shortened: as §1
Mus musculus [3] = assay: Neuroleptic activity in mouse assessed as suppression of conditioned avoidance behavior by measuring mean correct responses level at 10 mg/kg, ip administered 8 hrs prior to electric shock challenge; assay type: functional; details: route intraperitoneal; procedure, shortened: as §1
Mus musculus [4] = assay: Neuroleptic activity in mouse assessed as suppression of conditioned avoidance behavior by measuring mean correct responses level at 10 mg/kg, ip administered immediately prior to electric shock challenge; assay type: functional; details: route intraperitoneal; procedure, shortened: as §1
Mus musculus [5] = assay: Neuroleptic activity in mouse assessed as suppression of conditioned avoidance behavior by measuring mean correct responses level at 10 mg/kg, ip administered 2 hrs prior to electric shock challenge; assay type: functional; details: route intraperitoneal; procedure, shortened: as §1
Mus musculus [6] = assay: Neuroleptic activity in mouse assessed as suppression of conditioned avoidance behavior by measuring mean correct responses level at 10 mg/kg, ip administered 4 hrs prior to electric shock challenge; assay type: functional; details: route intraperitoneal; procedure, shortened: as §1
Mus musculus [7] = assay: Neuroleptic activity in ip dosed ICR-DUB mouse assessed as survival administered 7 days prior to d-amphetamine challenge measured after 24 hrs; assay type: functional
Mus musculus [8] = assay: Neuroleptic activity in ip dosed ICR-DUB mouse assessed as survival administered 1 hr prior to d-amphetamine challenge measured after 24 hrs; assay type: functional
Mus musculus [9] = assay: Neuroleptic activity in ip dosed ICR-DUB mouse assessed as survival administered 16 hrs prior to d-amphetamine challenge measured after 24 hrs; assay type: functional
Mus musculus [10] = assay: Neuroleptic activity in ip dosed ICR-DUB mouse assessed as survival administered 2 days prior to d-amphetamine challenge measured after 24 hrs; assay type: functional
Mus musculus [11] = assay: Neuroleptic activity in ip dosed ICR-DUB mouse assessed as survival administered 3 days prior to d-amphetamine challenge measured after 24 hrs; assay type: functional
Mus musculus [12] = assay: Neuroleptic activity in mouse assessed as suppression of conditioned avoidance behavior by measuring mean correct responses level at 10 mg/kg, ip administered 2 days prior to electric shock challenge; assay type: functional; details: route intraperitoneal; procedure, shortened: as §1
Mus musculus [13] = assay: Neuroleptic activity in ip dosed ICR-DUB mouse assessed as survival administered 4 hrs prior to d-amphetamine challenge measured after 24 hrs; assay type: functional
Mus musculus [14] = assay: Neuroleptic activity in ip dosed ICR-DUB mouse assessed as survival administered 5 days prior to d-amphetamine challenge measured after 24 hrs; assay type: functional
Mus musculus [15] = assay: Neuroleptic activity in mouse assessed as suppression of conditioned avoidance behavior by measuring mean correct responses level at 20 mg/kg, ip administered 7 days prior to electric shock challenge; assay type: functional, organism-based; design: dose 20 mg/kg
Mus musculus [16] = assay: Neuroleptic activity in ip dosed ICR-DUB mouse assessed as survival administered 4 days prior to d-amphetamine challenge measured after 24 hrs; assay type: functional
Mus musculus [17] = assay: Neuroleptic activity in mouse assessed as suppression of conditioned avoidance behavior by measuring mean correct responses level at 10 mg/kg, ip administered 3 days prior to electric shock challenge; assay type: functional; details: route intraperitoneal; procedure, shortened: as §1
Mus musculus [18] = assay: Toxicity in ICR-DUB mouse assessed as grooming of coat at 60 mg/kg, ip; assay type: organism-based; design: dose 60 mg/kg, route intraperitoneal; details: in vivo
Mus musculus [19] = assay: Toxicity in ICR-DUB mouse assessed as reduction in food intake at 60 mg/kg, ip; assay type: organism-based; design: dose 60 mg/kg, route intraperitoneal; details: in vivo
Mus musculus [20] = assay: Toxicity in ICR-DUB mouse assessed as depression at 60 mg/kg, ip measured for 5 days; assay type: organism-based; design: dose 60 mg/kg, route intraperitoneal; details: in vivo, 120 h
Mus musculus [21] = assay: Neuroleptic activity in mouse assessed as suppression of conditioned avoidance behavior by measuring mean correct responses level at 10 mg/kg, ip administered 4 days prior to electric shock challenge; assay type: functional; details: route intraperitoneal; procedure, shortened: as §1
Mus musculus [22] = assay: Neuroleptic activity in ip dosed ICR-DUB mouse assessed as survival administered 6 days prior to d-amphetamine challenge measured after 24 hrs; assay type: functional
Mus musculus [23] = assay: Toxicity in ICR-DUB mouse assessed as grooming at 50 mg/kg, ip; assay type: organism-based; design: dose 50 mg/kg, route intraperitoneal; details: in vivo
Mus musculus [24] = assay: Toxicity in ICR-DUB mouse assessed as body weight loss at 50 mg/kg, ip; assay type: organism-based; design: dose 50 mg/kg, route intraperitoneal; details: in vivo
Mus musculus [25] = assay: Toxicity in ICR-DUB mouse assessed as CNS depression at 50 mg/kg, ip measured for 24 hrs; assay type: organism-based; design: dose 50 mg/kg, route intraperitoneal; details: in vivo
Mus musculus [26] = assay: Toxicity in ICR-DUB mouse assessed as mild sedation at 50 mg/kg, ip measured for 6 days; assay type: organism-based; design: dose 50 mg/kg, route intraperitoneal; details: in vivo, 144 h
Mus musculus [27] = assay: Toxicity in ICR-DUB mouse assessed as grooming at 50 mg/kg, ip measured during first 24 hrs; assay type: organism-based; design: dose 50 mg/kg, route intraperitoneal; details: in vivo

O=C(c1ccc(Cl)c(Cl)c1)C1CCN(CCCN2c3ccccc3Sc3ccc(Cl)cc32)CC1
Activity (Mus musculus [1]): 97%
Activity (Mus musculus [2]): 93%
Activity (Mus musculus [3]): 95%
Activity (Mus musculus [4]): 97%
Activity (Mus musculus [5]): 97%
Activity (Mus musculus [6]): 92%
ED50 (Mus musculus [7]): inactive
ED50 (Mus musculus [8]): > 16 mg/kg

CN(C)CCCN1c2ccccc2Sc2ccc(Cl)cc21 [CHLORPROMAZINE]
Activity (Mus musculus [1]): 42%
Activity (Mus musculus [2]): 88%
Activity (Mus musculus [3]): 72%
ED50 (Mus musculus [9]): 3.65 mg/kg
ED50 (Mus musculus [10]): > 32 mg/kg
Activity (Mus musculus [4]): 96%
Activity (Mus musculus [5]): 28%
Activity (Mus musculus [6]): 37%
ED50 (Mus musculus [11]): Active
ED50 (Mus musculus [8]): 0.28 mg/kg
Activity (Mus musculus [12]): 95%

O.O=C(O)/C=C/C(=O)O.O=C(c1ccc(F)cc1)C1CCN(CCCN2c3ccccc3Sc3ccccc32)CC1
Activity (Mus musculus [1]): 63%
Activity (Mus musculus [2]): 87%
Activity (Mus musculus [3]): 93%
ED50 (Mus musculus [9]): 1.27 mg/kg
ED50 (Mus musculus [10]): 12.1 mg/kg
Activity (Mus musculus [4]): 97%
Activity (Mus musculus [5]): 70%
Activity (Mus musculus [6]): 75%
ED50 (Mus musculus [11]): > 50 mg/kg
ED50 (Mus musculus [13]): 0.35 mg/kg
ED50 (Mus musculus [7]): inactive
ED50 (Mus musculus [8]): 0.94 mg/kg
Activity (Mus musculus [12]): 98%

OC1(c2ccc(Cl)c(C(F)(F)F)c2)CCN(CCCC(c2ccc(F)cc2)c2ccc(F)cc2)CC1 [PENFLURIDOL]
ED50 (Mus musculus [14]): Active
ED50 (Mus musculus [9]): 1.52 mg/kg
ED50 (Mus musculus [10]): 3 mg/kg
Activity (Mus musculus [15]): Active
ED50 (Mus musculus [16]): 47.5 mg/kg
ED50 (Mus musculus [11]): 17 mg/kg
ED50 (Mus musculus [13]): 1.82 mg/kg
ED50 (Mus musculus [8]): 1.28 mg/kg

O=C(CCCN1CCC(O)(c2ccc(Cl)cc2)CC1)c1ccc(F)cc1 [HALOPERIDOL]
ED50 (Mus musculus [9]): 0.58 mg/kg
ED50 (Mus musculus [10]): 16 mg/kg
ED50 (Mus musculus [11]): Active
ED50 (Mus musculus [8]): 0.09 mg/kg

CC(=O)c1ccc2c(c1)N(CCCN1CCC(C(=O)c3ccc(F)cc3)CC1)c1ccccc1S2.O.O=C(O)/C=C/C(=O)O
ED50 (Mus musculus [14]): 60 mg/kg
Activity (Mus musculus [1]): 73%
Activity (Mus musculus [2]): 55%
Activity (Mus musculus [17]): 100%
Activity (Mus musculus [3]): 55%
ED50 (Mus musculus [10]): 22.5 mg/kg
Activity (Mus musculus [4]): 95%
Activity (Mus musculus [5]): 61%
Activity (Mus musculus [6]): 43%
ED50 (Mus musculus [16]): > 64 mg/kg
ED50 (Mus musculus [11]): 17.5 mg/kg
ED50 (Mus musculus [7]): inactive
Activity (Mus musculus [12]): 95%

O=C(O)/C=C/C(=O)O.O=C(c1ccc(F)cc1)C1CCN(CCCN2c3ccccc3Sc3ccc(Cl)cc32)CC1
ED50 (Mus musculus [14]): > 60 mg/kg
Activity (Mus musculus [1]): 80%
Activity (Mus musculus [18]): Toxic
Activity (Mus musculus [2]): 57%
Activity (Mus musculus [3]): 40%
ED50 (Mus musculus [9]): 0.72 mg/kg
ED50 (Mus musculus [10]): 4.6 mg/kg
Activity (Mus musculus [4]): 96%
Activity (Mus musculus [5]): 38%
Activity (Mus musculus [19]): Toxic
Activity (Mus musculus [6]): 32%
ED50 (Mus musculus [16]): 20.9 mg/kg
ED50 (Mus musculus [11]): 8.8 mg/kg
ED50 (Mus musculus [13]): 0.53 mg/kg
ED50 (Mus musculus [7]): inactive
ED50 (Mus musculus [8]): 0.17 mg/kg
Activity (Mus musculus [12]): 95%
Activity (Mus musculus [20]): Toxic

O=C(O)/C=C/C(=O)O.O=C(c1ccc(F)cc1)C1CCN(CCCN2c3ccccc3Sc3ccc(C(F)(F)F)cc32)CC1 [DUOPERONE FUMARATE]
ED50 (Mus musculus [14]): 28.4 mg/kg
Activity (Mus musculus [1]): 98%
Activity (Mus musculus [2]): 58%
Activity (Mus musculus [21]): 95%
ED50 (Mus musculus [22]): 26.5 mg/kg
Activity (Mus musculus [23]): Non-toxic
Activity (Mus musculus [17]): 58%
Activity (Mus musculus [24]): Non-toxic
Activity (Mus musculus [3]): 45%
Activity (Mus musculus [25]): Toxic
Activity (Mus musculus [26]): Toxic
ED50 (Mus musculus [10]): 4.7 mg/kg
Activity (Mus musculus [4]): 92%
Activity (Mus musculus [5]): 88%
Activity (Mus musculus [6]): 80%
ED50 (Mus musculus [16]): 27 mg/kg
ED50 (Mus musculus [11]): 15.2 mg/kg
ED50 (Mus musculus [7]): 45.5 mg/kg
Activity (Mus musculus [12]): 58%
Activity (Mus musculus [27]): Toxic
